Data as given in ChEMBL document CHEMBL4425133, “Discovery and Pharmacokinetic and Pharmacological Properties of the Potent and Selective MET Kinase Inhibitor 1-{6-[6-(4-Fluorophenyl)-[1,2,4]triazolo[4,3-b]pyridazin-3-ylsulfanyl]benzothiazol-2-yl}-3-(2-morpholin-4-ylethyl)urea (SAR125844)” (J Med Chem, 2016).
Where “and” joins values, the source holds several entries; their conditions need not be identical. Equal entries are not always repeated.

Columns and labels:
[1] = Terminal half life in rat at 5 mg/kg, iv […]; assay type: ADME, organism-based; settings: in vivo, read-out: beta t1/2 (converted)
[2] = AUC in SCID mouse bearing advanced-stage human Hs746T cells at 20 mg/kg, iv administered as single dose after 1 to 72 hrs by liquid chromatography-tandem mass spectrometry; assay type: ADME, organism-based; settings: in vivo
[3] = Drug level in advanced solid tumor patient at 50 to 740 mg/m2 during phase-1 trial; assay type: ADME; settings: human, in vivo
[4] = Volume of distribution at steady state in mouse at 1 mg/kg, iv; assay type: ADME, organism-based; settings: in vivo, read-out: Vdss
[5] = Unbound drug uptake in tumor of SCID mouse bearing advanced-stage human Hs746T cells at 20 mg/kg, iv administered as single dose after 24 hrs by liquid chromatography-tandem mass spectrometry; assay type: ADME, organism-based, Neoplasm; settings: in vivo
[6] = Volume of distribution at steady state in SCID mouse bearing advanced-stage human Hs746T cells at 20 mg/kg, iv administered as single dose after 1 to 72 hrs by liquid chromatography-tandem mass spectrometry; assay type: ADME, organism-based; settings: in vivo, read-out: Vdss
[7] = Terminal half life in mouse at 1 mg/kg, iv […]; assay type: ADME, organism-based; settings: in vivo, read-out: beta t1/2 (converted)
[8] = test system: Mus musculus; assay: Inhibition of MET Y1349 phosphorylation in SCID mouse bearing advanced-stage human Hs746T cells at 20 mg/kg, iv administered as single dose after 24 hrs by using MSD assay; assay type: functional
[9] = target: T1, Hepatocyte growth factor receptor (Homo sapiens, UniProt P08581); assay: Inhibition of phosphorylated MET in human MKN45 cells assessed as reduction in pMET Y1230/1234/1235 level incubated for 1 hr by ELISA; assay type: cell-based
Method in brief: (§1)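 MKN-45 is a MET-amplified human gastric tumour cell line.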

[10] = Clearance in dog at 3 mg/kg, iv; assay type: ADME, organism-based, Canis lupus familiaris; settings: in vivo
[11] = Drug distribution in rat tumor at 25 mg/kg administered as [14C[-labeled compound through infusion after 1 to 2 hrs; assay type: ADME, organism-based, Neoplasm; settings: in vivo, iv
[12] = Clearance in SCID mouse bearing advanced-stage human Hs746T cells at 20 mg/kg, iv administered as single dose after 1 to 72 hrs by liquid chromatography-tandem mass spectrometry; assay type: ADME, organism-based; settings: in vivo
[13] = Terminal half life in dog at 3 mg/kg, iv; assay type: ADME, organism-based, Canis lupus familiaris; settings: in vivo, read-out: beta t1/2 (converted)
[14] = Volume of distribution at steady state in advanced solid tumor patient at 50 to 740 mg/m2 during phase-1 trial; assay type: ADME; settings: human, in vivo; read-out: Vdss
[15] = Toxicity in advanced solid tumor patient at 50 to 740 mg/m2 during phase-1 trial; settings: human, in vivo
[16] = test system: Mus musculus; assay: Inhibition of MET Y1349 phosphorylation in SCID mouse bearing advanced-stage human Hs746T cells at 20 mg/kg, iv administered as single dose after 4 hrs by using MSD assay; assay type: functional
[17] = target: T1, Hepatocyte growth factor receptor; assay: Binding affinity to MET (unknown origin) by isothermal titration calorimetry
[18] = test system: Mus musculus; assay: Inhibition of MET Y1349 phosphorylation in SCID mouse bearing advanced-stage human Hs746T cells at 20 mg/kg, iv administered as single dose after 48 hrs by using MSD assay; assay type: functional
[19] = Volume of distribution at steady state in dog at 3 mg/kg, iv; assay type: ADME, organism-based, Canis lupus familiaris; settings: in vivo, read-out: Vdss
[20] = Terminal half life in advanced solid tumor patient at 50 to 740 mg/m2 during phase-1 trial; assay type: ADME; settings: human, in vivo; read-out: beta t1/2 (converted)
[21] = Clearance in mouse at 1 mg/kg, iv relative to hepatic blood flow; assay type: ADME, organism-based; settings: in vivo
[22] = target: Cytochrome P450 3A4 (Homo sapiens, UniProt P08684); assay: Inhibition of human recombinant CYP3A4 co-expressed with human P450 reductase and human b5 reductase assessed as reduction in 7-Hydroxyquinoline production using 7-benzyloxyquinoline as substrate and NADPH incubated for 15 mins by fluorimetry; assay type: ADME
[23] = target: T1, Hepatocyte growth factor receptor; assay: Inhibition of wild type phosphorylated MET (unknown origin) pre-incubated for 30 mins before biotinylated poly(glutamate-alanine-tyrosine) peptide addition and measured after 5 mins by HTRF assay
[24] = Clearance in dog at 3 mg/kg, iv relative to hepatic blood flow; assay type: ADME, organism-based, Canis lupus familiaris; settings: in vivo
[25] = target: Hepatocyte growth factor receptor (Homo sapiens, UniProt P08581, Y1230H); assay: Inhibition of phosphorylated MET Y1230H mutant (unknown origin) pre-incubated for 30 mins before biotinylated poly(glutamate-alanine-tyrosine) peptide addition and measured after 5 mins by HTRF assay
[26] = in vivo; settings: SCID, mouse, tumor/plasma, iv, 20 mg/kg
[27] = Oral bioavailability in mouse; assay type: ADME, organism-based; settings: in vivo
[28] = target: Hepatocyte growth factor receptor (Homo sapiens, UniProt P08581, M1250T); assay: Inhibition of phosphorylated MET M1250T mutant (unknown origin) pre-incubated for 30 mins before biotinylated poly(glutamate-alanine-tyrosine) peptide addition and measured after 5 mins by HTRF assay
[29] = Clearance in mouse at 1 mg/kg, iv; assay type: ADME, organism-based; settings: in vivo
[30] = Equilibrium solubility in phosphate buffer in presence of 10% Labrasol at pH 7.4; assay type: physicochemical; settings: phosphate buffer with 10% Labrasol
[31] = Equilibrium solubility in phosphate buffer in absence of 10% Labrasol at pH 7.4; assay type: physicochemical
[32] = Drug distribution in rat at 25 mg/kg administered as [14C[-labeled compound through infusion after 1 to 2 hrs; assay type: ADME, organism-based; settings: in vivo, iv
[33] = Apparent permeability from apical to basolateral side in human Caco2/TC7 cells at 20 uM by liquid chromatography-tandem mass spectrometry; settings: Caco-2
[34] = Clearance in rat at 5 mg/kg, iv; assay type: ADME, organism-based; settings: in vivo
[35] = Drug uptake in tumor of SCID mouse bearing advanced-stage human Hs746T cells at 20 mg/kg, iv administered as single dose after 24 hrs by liquid chromatography-tandem mass spectrometry; assay type: ADME, organism-based, Neoplasm; settings: read-out: Drug uptake
[36] = Lipophilicity, log D of the compound by HPLC method; assay type: physicochemical
[37] = Blood clearance in advanced solid tumor patient at 50 to 740 mg/m2 relative to hepatic blood flow during phase-1 trial; assay type: ADME, tissue-based; settings: human
[38] = test system: MKN-45; assay: Antiproliferative activity against human MKN45 cells assessed as reduction in [14C]-thymidine incorporation incubated for 96 hrs by beta counting method; assay type: functional, cell-based; settings: MKN-45, 96 h; method in brief: as §1
[39] = Protein binding in plasma of SCID mouse bearing advanced-stage human Hs746T cells at 20 mg/kg, iv administered as single dose after 24 hrs by liquid chromatography-tandem mass spectrometry; assay type: ADME, organism-based; settings: read-out: PPB (converted)
[40] = Volume of distribution at steady state in rat at 5 mg/kg, iv; assay type: ADME, organism-based; settings: in vivo, read-out: Vdss
[41] = Drug uptake in tumor of SCID mouse bearing advanced-stage human Hs746T cells at 20 mg/kg, iv administered as single dose after 1 to 72 hrs by liquid chromatography-tandem mass spectrometry; assay type: ADME, organism-based, Neoplasm; settings: in vivo
[42] = Drug metabolism in human hepatic microsomes at 5 uM incubated for 20 mins in presence of NADPH by liquid chromatography-tandem mass spectrometry; assay type: ADME, Microsome; settings: liver microsomes, read-out: Drug metabolism
[43] = Clearance in rat at 5 mg/kg, iv relative to hepatic blood flow; assay type: ADME, organism-based; settings: in vivo
[44] = target: Hepatocyte growth factor receptor (Homo sapiens, UniProt P08581, L1195V); assay: Inhibition of phosphorylated MET L1195V mutant (unknown origin) pre-incubated for 30 mins before biotinylated poly(glutamate-alanine-tyrosine) peptide addition and measured after 5 mins by HTRF assay
[45] = Blood clearance in advanced solid tumor patient at 50 to 740 mg/m2 during phase-1 trial; assay type: ADME, tissue-based; settings: human, whole blood
[46] = test system: Mus musculus; assay: Inhibition of MET Y1349 phosphorylation in SCID mouse bearing advanced-stage human Hs746T cells at 20 mg/kg, iv administered as single dose after 4 to 48 hrs by using MSD assay; assay type: functional, organism-based; settings: TDE = time-dependent effect

T1 sequence (P08581 whole entry): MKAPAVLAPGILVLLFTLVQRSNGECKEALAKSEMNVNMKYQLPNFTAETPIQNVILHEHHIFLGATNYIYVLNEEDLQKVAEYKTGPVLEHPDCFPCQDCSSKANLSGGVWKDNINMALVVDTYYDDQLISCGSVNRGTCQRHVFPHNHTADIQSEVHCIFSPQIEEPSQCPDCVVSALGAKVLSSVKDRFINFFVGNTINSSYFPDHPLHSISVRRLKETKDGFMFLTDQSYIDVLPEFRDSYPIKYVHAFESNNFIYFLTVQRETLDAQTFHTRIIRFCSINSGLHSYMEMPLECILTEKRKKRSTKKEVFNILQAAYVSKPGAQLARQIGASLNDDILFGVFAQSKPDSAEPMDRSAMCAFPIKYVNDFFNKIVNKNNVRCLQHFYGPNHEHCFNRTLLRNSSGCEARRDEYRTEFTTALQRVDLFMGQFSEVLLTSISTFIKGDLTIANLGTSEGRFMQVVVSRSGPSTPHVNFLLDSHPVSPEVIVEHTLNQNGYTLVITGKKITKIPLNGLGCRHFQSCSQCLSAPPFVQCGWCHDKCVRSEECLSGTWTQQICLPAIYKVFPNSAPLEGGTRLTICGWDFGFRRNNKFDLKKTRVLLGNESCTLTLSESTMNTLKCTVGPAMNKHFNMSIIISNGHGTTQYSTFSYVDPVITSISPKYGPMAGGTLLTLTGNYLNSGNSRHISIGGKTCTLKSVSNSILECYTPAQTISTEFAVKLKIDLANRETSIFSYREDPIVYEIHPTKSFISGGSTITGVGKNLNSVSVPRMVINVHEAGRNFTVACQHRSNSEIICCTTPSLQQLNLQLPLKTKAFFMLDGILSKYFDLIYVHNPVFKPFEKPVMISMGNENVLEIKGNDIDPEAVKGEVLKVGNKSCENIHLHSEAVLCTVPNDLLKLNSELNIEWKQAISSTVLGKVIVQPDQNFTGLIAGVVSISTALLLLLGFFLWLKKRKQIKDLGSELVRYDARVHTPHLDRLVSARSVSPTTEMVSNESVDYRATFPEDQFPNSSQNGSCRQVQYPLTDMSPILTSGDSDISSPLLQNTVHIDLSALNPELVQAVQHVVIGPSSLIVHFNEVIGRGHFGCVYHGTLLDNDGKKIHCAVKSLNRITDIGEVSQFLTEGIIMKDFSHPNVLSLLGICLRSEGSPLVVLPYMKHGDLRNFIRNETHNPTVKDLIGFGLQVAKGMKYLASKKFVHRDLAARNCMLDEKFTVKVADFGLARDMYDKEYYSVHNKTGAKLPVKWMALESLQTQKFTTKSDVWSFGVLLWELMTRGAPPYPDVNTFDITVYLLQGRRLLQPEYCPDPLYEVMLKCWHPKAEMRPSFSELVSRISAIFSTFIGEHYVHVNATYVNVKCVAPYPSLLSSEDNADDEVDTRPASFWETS
Chain of Hepatocyte growth factor receptor (Homo sapiens, UniProt P08581, Y1230H) (P08581 25-1390 Y1230H limits assumed): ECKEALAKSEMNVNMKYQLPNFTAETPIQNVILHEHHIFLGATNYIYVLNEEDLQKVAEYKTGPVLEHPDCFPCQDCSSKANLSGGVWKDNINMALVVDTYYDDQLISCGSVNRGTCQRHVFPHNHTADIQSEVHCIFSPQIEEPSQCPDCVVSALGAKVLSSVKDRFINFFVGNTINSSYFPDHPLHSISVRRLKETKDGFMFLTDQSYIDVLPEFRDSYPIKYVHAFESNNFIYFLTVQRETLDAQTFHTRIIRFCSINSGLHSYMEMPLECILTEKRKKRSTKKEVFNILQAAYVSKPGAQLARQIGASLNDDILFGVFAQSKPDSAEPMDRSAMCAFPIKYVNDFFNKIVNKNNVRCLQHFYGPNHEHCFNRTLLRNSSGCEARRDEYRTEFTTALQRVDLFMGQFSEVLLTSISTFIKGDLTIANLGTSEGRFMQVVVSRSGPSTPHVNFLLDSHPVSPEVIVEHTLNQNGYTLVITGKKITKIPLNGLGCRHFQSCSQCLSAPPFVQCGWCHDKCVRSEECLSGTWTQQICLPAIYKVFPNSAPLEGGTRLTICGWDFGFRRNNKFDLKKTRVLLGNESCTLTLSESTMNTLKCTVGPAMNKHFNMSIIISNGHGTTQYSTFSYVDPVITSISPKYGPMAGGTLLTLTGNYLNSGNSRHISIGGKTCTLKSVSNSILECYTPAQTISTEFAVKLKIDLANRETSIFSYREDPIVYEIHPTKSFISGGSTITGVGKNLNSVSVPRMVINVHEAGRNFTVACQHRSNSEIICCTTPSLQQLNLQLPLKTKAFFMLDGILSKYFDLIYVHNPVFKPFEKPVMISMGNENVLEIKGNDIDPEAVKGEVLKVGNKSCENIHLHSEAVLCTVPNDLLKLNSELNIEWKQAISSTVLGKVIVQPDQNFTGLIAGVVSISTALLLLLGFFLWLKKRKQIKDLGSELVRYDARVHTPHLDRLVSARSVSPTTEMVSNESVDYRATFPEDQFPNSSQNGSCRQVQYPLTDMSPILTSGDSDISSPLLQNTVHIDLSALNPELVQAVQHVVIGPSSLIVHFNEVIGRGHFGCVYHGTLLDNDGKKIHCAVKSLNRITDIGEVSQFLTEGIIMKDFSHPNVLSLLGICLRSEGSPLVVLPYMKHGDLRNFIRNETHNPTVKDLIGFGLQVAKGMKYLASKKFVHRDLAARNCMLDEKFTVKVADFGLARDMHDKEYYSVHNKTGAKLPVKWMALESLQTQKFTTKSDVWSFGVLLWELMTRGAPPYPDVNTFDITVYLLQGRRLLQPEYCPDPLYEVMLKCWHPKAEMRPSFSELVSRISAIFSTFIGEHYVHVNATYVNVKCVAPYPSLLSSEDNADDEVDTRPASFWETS
Chain of Hepatocyte growth factor receptor (Homo sapiens, UniProt P08581, M1250T) (P08581 25-1390 M1250T limits assumed): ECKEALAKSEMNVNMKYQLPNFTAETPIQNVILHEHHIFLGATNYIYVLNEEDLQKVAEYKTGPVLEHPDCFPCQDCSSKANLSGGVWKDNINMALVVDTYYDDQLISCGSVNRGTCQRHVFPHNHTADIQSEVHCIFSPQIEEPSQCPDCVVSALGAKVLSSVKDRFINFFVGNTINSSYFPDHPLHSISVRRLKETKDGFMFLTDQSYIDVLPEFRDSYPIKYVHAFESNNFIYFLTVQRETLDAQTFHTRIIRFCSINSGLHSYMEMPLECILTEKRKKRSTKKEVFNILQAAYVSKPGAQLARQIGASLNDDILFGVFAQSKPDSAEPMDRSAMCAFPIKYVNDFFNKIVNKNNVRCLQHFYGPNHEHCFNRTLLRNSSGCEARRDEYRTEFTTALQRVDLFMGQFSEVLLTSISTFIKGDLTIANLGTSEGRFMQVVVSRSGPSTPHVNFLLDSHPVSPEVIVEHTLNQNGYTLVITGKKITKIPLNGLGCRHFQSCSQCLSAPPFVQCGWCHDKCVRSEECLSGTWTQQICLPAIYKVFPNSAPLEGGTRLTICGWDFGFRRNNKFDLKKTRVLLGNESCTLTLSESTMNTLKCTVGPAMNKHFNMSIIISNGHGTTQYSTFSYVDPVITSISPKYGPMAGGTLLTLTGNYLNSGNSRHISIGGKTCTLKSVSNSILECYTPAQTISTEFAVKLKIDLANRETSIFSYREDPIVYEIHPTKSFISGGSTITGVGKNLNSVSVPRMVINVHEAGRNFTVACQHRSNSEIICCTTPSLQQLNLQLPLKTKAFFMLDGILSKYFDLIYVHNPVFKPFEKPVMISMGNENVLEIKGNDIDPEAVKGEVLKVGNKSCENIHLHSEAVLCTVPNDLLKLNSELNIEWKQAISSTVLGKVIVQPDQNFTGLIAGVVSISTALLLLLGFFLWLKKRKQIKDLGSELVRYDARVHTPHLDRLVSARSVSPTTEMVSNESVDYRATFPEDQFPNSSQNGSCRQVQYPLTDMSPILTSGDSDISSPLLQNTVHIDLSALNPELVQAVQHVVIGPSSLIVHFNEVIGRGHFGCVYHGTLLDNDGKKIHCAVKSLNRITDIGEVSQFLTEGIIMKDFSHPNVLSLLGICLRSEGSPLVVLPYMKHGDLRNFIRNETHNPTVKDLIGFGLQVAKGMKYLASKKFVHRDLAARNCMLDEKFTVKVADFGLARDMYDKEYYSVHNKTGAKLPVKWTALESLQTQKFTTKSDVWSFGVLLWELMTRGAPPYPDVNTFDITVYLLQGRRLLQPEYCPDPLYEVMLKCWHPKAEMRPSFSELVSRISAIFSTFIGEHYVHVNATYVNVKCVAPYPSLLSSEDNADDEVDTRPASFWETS
Chain of Cytochrome P450 3A4 (P08684 whole entry): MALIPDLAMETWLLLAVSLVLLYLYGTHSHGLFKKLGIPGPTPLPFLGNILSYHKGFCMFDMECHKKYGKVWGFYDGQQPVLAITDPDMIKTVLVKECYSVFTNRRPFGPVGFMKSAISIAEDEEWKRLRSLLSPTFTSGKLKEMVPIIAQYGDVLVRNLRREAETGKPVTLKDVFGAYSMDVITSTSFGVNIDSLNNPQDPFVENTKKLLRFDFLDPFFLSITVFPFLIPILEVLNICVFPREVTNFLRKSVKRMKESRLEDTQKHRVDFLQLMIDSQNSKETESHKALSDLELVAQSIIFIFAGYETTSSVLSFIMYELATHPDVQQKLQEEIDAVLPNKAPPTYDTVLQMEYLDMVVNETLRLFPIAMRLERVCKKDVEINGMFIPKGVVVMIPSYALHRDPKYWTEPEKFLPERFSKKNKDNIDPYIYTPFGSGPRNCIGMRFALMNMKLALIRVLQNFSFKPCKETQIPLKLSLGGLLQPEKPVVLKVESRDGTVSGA

For `O=C(NCCN1CCOCC1)Nc1nc2ccc(Sc3nnc4ccc(-c5ccc(F)cc5)nn34)cc2s1` [SAR-125844], the half-life [1] was 3.6 h, the AUC [2] was 6190 ng·h/mL and the Drug uptake [3] was “Dose-dependent effect”. For the same molecule, the Vd [4] was 3.2 L/kg, the “Drug uptake(free)” value [5] was 2 nM and the Vd [6] was 4.2 L/kg. The half-life [7] was 4.8 h, the inhibition in vivo at 20 mg/kg [8] was 80% and the IC50 [9] was 5 nM. For the same molecule, the clearance [10] was 8.33 mL/min/kg, the Drug uptake [11] was “Active” and the clearance [12] was 51.7 mL/min/kg. For the same molecule, the half-life [13] was 3.8 h, the Vd [14] was 505 L and 7.2 L/kg and the MTD [15] was 570 mg/m2. It also gave an inhibition in vivo at 20 mg/kg [16] of 96%, a Kd [17] of 0.9 nM and an inhibition in vivo at 20 mg/kg [18] of 61%. It also gave a Vd [19] of 1.3 L/kg, a half-life [20] of 15.9 h and a CL [21] of 54%. For the same molecule, the IC50 [22] was over 200000 nM, the IC50 [23] was 4 nM and the CL [24] was 20%. The IC50 [25] was 204 nM, the Kp [26] was 8.1 and the bioavailability [27] was 2%. The IC50 [28] was 6 nM, the clearance [29] was 46.7 mL/min/kg and the solubility thermodynamic [30] was 500 µM. For the same molecule, the solubility thermodynamic [31] was under 1 µM, the Drug uptake [32] was “Active” and the Papp A→B at 20 µM [33] was 0.9 ×10⁻⁶ cm/s. The clearance [34] was 25 mL/min/kg, the concentration at 24 h [35] was 300 ng/mL and the logD [36] was 4.2. It also gave a CL [37] of 37%, an IC50 [38] of 7 nM and a fraction unbound at 24 h [39] of 0.0033. For the same molecule, the Vd [40] was 2.9 L/kg, the Drug uptake [41] was “Active” and the metabolised at 20 min, 5 µM [42] was 23%. For the same molecule, the CL [43] was 36%, the IC50 [44] was 64 nM and the clearance [45] was 565 mL/min and 8.33 mL/min/kg. The inhibition [46] was “Tde”.
